ROMK mod: modulators of human ROMK potassium channel. P48048. Tet-inducible ROMK, thallium flux fluorescence; actives lie on both sides. B-score at 10 µM. hit rate 2% among 130,000. AID 1918;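 active = signal ratio slope over the read window, or its plate-corrected B-score, at least 3 SD from the plate mean, either direction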;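 also: B-score of the F/F0 ratio slope over 7 to 12 s after thallium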
Target sequence (P48048 whole entry, looked up): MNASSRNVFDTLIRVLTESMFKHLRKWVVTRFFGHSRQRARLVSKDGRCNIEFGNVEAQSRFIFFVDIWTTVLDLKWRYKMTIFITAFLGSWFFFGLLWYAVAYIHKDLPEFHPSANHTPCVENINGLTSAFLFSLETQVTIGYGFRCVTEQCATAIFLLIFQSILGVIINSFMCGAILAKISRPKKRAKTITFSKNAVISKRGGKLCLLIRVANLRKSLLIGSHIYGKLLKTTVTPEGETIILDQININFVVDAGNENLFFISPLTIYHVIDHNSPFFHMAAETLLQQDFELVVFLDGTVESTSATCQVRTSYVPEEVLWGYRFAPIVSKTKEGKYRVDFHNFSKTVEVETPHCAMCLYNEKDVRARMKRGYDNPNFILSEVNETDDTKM
b-catenin transl: beta-catenin nuclear translocation modulation | hit rate 0.3% among 190,000 | nuclear translocation activity, % at 5 µM | HeLa beta-catenin nuclear translocation, immunofluorescence imaging;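 active = nuclear translocation activity above 50% at 5 µM, with a well cell count of 50 or more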;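 also: per-cell ratio of nuclear to cytoplasmic median beta-catenin stain intensity; plate controls were DMSO negative control for no effect and GSK-3 inhibitor IX positive control for full effect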
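System: Human HeLa cells, endogenous beta-catenin | Compound dosing: 5 µM primary, 0.02–20 µM confirmation | Timing: 24 h compound exposure at 37°C, 5% CO2 | Measured by: Fluorescence imaging of beta-catenin antibody stain plus DAPI | Read-out basis: % activation of per-cell nuclear versus cytoplasmic median beta-catenin signal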
MT stabilizer: microtubule stabilizers in HeLa cells; % tubulin-high responders, % at 10 µM; hit rate 0.83% among 200,000; HeLa tubulin immunostaining HCS, 24 h; share of cells brighter than vehicle mean+2SD;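 active = plate Z-score above 3 for both tubulin-high and condensed-nucleus cell shares, with cell loss under 80%, at 10 µM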;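 also: anti alpha tubulin signal scored within the nucleus-defined area of each cell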
An asterisk follows results filed as active; . = not tested or not shown. Shown are actives, neighbours in structure and some others; about 1.9% of the full set was active somewhere.

SMILES	ROMK mod	b-catenin transl	MT stabilizer
COc1ccc(C=O)cc1Cn1ccnc1	0.21	0	3
O=C(N/N=C/C1=C(N2CCOCC2)C(=C\c2ccccc2)/CC1)Nc1ccccc1	.	3	4
N#CC1=C2SCN(Cc3ccccc3)CN2C(=O)CC1c1ccccc1F (centres undefined)	.	.	2
COC(=O)Nc1ccc(S(=O)(=O)N2CCCc3ccccc32)cc1	.	-1	19*
COc1ccc(NS(=O)(=O)c2cc(NC(=O)c3cccs3)ccc2N2CCOCC2)cc1	2.1	-1	13*
COC(=O)C1=C(C)NC(C)=C(C(=O)OC)C1c1cc2ccc(C)cc2[nH]c1=O	0.72	0	31*
O=C(N/N=C/c1cccc(Oc2ccccc2)c1)c1ccccc1Br	0.37	4	27*
Cc1cccc(NC(=O)c2cccc3c2-c2ccccc2C3=O)n1	-0.027	0	2
O=C(O)c1sc2cc(C(F)(F)F)cnc2c1-c1ccccc1	.	.	2
Fc1ccc(C2=CC(c3ccc(Br)o3)n3ncnc3N2)cc1 (centres undefined)	-3.4*	-3	2
CC(C)Cc1nnc(NC(=O)CSc2nc(O)c(-c3ccccc3)c(=O)[nH]2)s1	0.36	-3	2
CN(C)C=Nc1ccccc1C1C=NNC1=O (centres undefined)	0.077	0	.
Cc1cc(S(=O)(=O)NCc2ccccc2)ccc1OCC(=O)NCC1CCCO1 (centres undefined)	0.21	0	6
CCOC(=O)C1CCCN(Cc2c(C(=O)N3CCCCC3)nc3c(C)cccn23)C1 (centres undefined)	-0.55	1	2
CCNc1ccc(Br)cc(C(=O)/C=C/c2c(Cl)cccc2Cl)c1=O	0.082	7	38
O=C(O)CCCCCCNS(=O)(=O)c1ccccc1	-0.25	.	1
C[N+]1(C2CCC3CCCC2C3O)CCCC1 (centres undefined)	0.15	.	2
CN(C)C(=S)c1ccc(N(C)C)cc1	.	-1	3
COc1cc(C2/C(=C(/O)c3ccc(F)cc3)C(=O)C(=O)N2CCCC(=O)O)ccc1O (centres undefined)	-0.0012	.	10
CCc1ccc(NC(=O)C(=O)NNC(=O)COc2cccc(OC)c2)cc1	2.8*	2	3
CCCCN(C(=O)c1ccc(NC(=O)C(C)C)cc1)c1ccccc1	0.59	1	7
Cn1c(SCc2cc(=O)n3cc(Br)ccc3n2)nnc1C1COc2ccccc2O1 (centres undefined)	.	1	3
O=C(/C=C/c1ccc(Cl)cc1Cl)c1ccc[nH]1	0.31	0	5
CC(C)Cc1nc(N2CCN(C(=O)Cc3ccccc3)CC2)c(C#N)c2c1COC(C)(C)C2	.	-1	.
O=Cc1cc2ccccc2nc1SCc1ccc(Cl)cc1	.	4	28*
SMILES	ROMK mod	b-catenin transl	MT stabilizer
COc1ccc(NC(=O)c2cccnc2)c([N+](=O)[O-])c1	2.8	3	22*
C=CCn1c(=S)[nH]c2sc3c(c2c1=O)CCC3	3.2*	0	3
Brc1ccc(C2=CC(c3cccs3)n3ncnc3N2)cc1 (centres undefined)	.	1	3
CC(CNC(=O)CCc1nnc(CCC2CCCCC2)o1)c1ccccc1 (centres undefined)	-2.3	0	3
O=C(Cn1cnc2sc(-c3ccccc3)cc2c1=O)NCc1ccco1	.	7	27*
O=C(Nc1ccc(Cl)cn1)c1cccc(F)c1	1.7	100*	39*
O=c1cc2c(nn1Cc1ccccc1Cl)-c1ccccc1CC2	-1.7	4	2
COc1ccc(CCNC(=O)CN2CCN(c3cccc(Cl)c3)CC2)cc1OC	.	0	1
CCc1ccc(-c2nc(C(N)=O)c3[nH]c(=O)n(-c4ccccc4OC)c3n2)cc1	.	-1	17*
Cc1ccc(/C=C2\Oc3c(ccc(O)c3CN3CCN(CCO)CC3)C2=O)cc1	.	2	3
CCOC(=O)C1=C(N)OC2=C(C(=O)CC(C)(C)C2)C1c1ccoc1 (centres undefined)	-0.099	0	4
CCOC(=O)Cn1nc(Cc2ccccc2)c2ccccc2c1=O	.	1	3
Cc1ccc(N/C=C/C(=O)c2sc(-c3ccccc3)nc2C)cc1	.	1	51*
COc1ccc(-n2c(-c3ccc(Br)cc3)c[n+]3c2CCc2ccccc2-3)cc1	-2.5	-1	2
O=C(Nc1cccnc1)C1CC(c2ccccc2O)=NO1 (centres undefined)	0.5	-2	1
CCn1ncc(/C=N/NC(=O)c2ccc3c(c2)OCO3)c1C	1.7	6	36*
CCOc1ccc(S(=O)(=O)N(CC(=O)N/N=C/c2ccc(-c3ccc([N+](=O)[O-])cc3)o2)c2ccccc2)cc1	-0.077	60*	26*
Cc1nn(-c2ccccc2)c(N)c1N=Nc1ccccc1	.	11	10
S=c1[nH]c(-c2ccccc2)cs1	2.5*	-3	7
Cc1c(CN2CCC(CO)(CCOc3ccccc3)CC2)[nH]c2c(Cl)cccc12	-1.2	1	29*
CSc1ccccc1NS(=O)(=O)c1ccccc1	.	-3	3
CCOC(=O)c1c(NS(=O)(=O)Cc2ccccc2)sc2c1CCCC2	3.6*	.	3
COC(=O)C1=C(C)Nc2c(c(=O)n(C)c(=O)n2C)C1c1ccc(Cl)cc1 (centres undefined)	0.14	.	2
Cc1no[n+]([O-])c1COc1ccc(/C=N/n2nnnc2N)cc1	.	-2	2
O=C1CCCC/C1=N\Nc1ccc(OCc2ccccc2)cc1	0.38	2	4
SMILES	ROMK mod	b-catenin transl	MT stabilizer
O=C(C1=C[C@H](c2ccccc2)C[C@H](OCc2ccc(CO)cc2)O1)N1CCCCCCC1	.	-4	2
CCCCNC(=S)N/N=C/c1ccc(OCC(=O)Nc2c(C)cc(C)cc2C)c(OC)c1	.	0	7
O=C(NCc1ccc2c(c1)OCO2)C1CC(c2ccc(Cl)cc2)=NO1 (centres undefined)	.	2	3
Cn1c(=O)cc(NCCc2ccccc2)[nH]c1=O	.	.	26*
CC(=O)CSc1nnc(C(F)(F)F)n1C	0.64	-1	.
Cc1ccc(C)c(N(CC(=O)N/N=C/c2ccc(-c3ccc([N+](=O)[O-])cc3)o2)S(=O)(=O)c2ccccc2)c1	-0.43	2	2
CCOC(=O)C1CCCN(C(=S)Nc2ccc(C)cc2C)C1 (centres undefined)	0.45	-2	2
Cc1c(Cl)cccc1NC(=O)CSCC(N)=O	.	.	3
Cc1cccc(C)c1NC(=O)/C(C#N)=C/c1cccs1	.	0	4
Cc1cc(N2CCCC2)ccc1/C=C1/C(=O)N(C)C(=S)N1C	-1.4	20	25*
N#Cc1ccc(OCC(=O)N/N=C/C2CC=CCC2)cc1 (centres undefined)	0.43	1	3
Cc1ccc2c(c1)nnn2C1CCN(S(=O)(=O)c2ccc(C(=O)N3CC(C)CC(C)C3)cc2)CC1 (centres undefined)	.	1	20*
c1ccc2c(NCCCN3CCOCC3)c3ccccc3nc2c1	-1.1	1	34*
CSc1ccccc1C(=O)N1CCc2ccccc2C1	0.88	-1	2
COC(=O)CN(c1ccc(OCc2ccccc2)cc1)S(C)(=O)=O	0.07	-2	1

Screening results deposited in PubChem BioAssay by several laboratories.
